Measurements taken from ChEMBL document CHEMBL4619761, “Biosurfactants from Marine Cyanobacteria Collected in Sabah, Malaysia” (J Nat Prod, 2020).
The source made the active and inactive calls. The calls are words filed in the database; no cut-off is given here.

What was measured:
MCF7 = assay: Cytotoxicity against human MCF7 cells incubated for 72 hrs by MTT assay; assay type: functional, cell-based; details: MCF7, 72 h
[1] = Biosurfactant activity assessed as diameter of clear zone at 10 mg/ml by oil displacement assay; assay type: functional
Summary of the method: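 Oil displacement assay as an indirect measure of surface activity: sample tested at 10 mg/mL and the clear-zone diameter measured. SDS and pluronic F-68 were run at the same concentration for reference.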

[2] = Biosurfactant activity assessed as reduction in surface tension of aqueous solution at 10 to 1200 ug/ml by ring method; assay type: functional
Summary of the method: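 Surface tension of aqueous solutions (10−1200 μg/mL) measured by the ring method on a Du Noüy tensiometer with a platinum ring at 25 °C, in triplicate. The instrument was calibrated against pure H2O before each set. CMC was taken from the breakpoint of the surface tension versus log bulk concentration curve.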

[3] = Biosurfactant activity assessed as Critical micelle concentration of compound; assay type: physicochemical
Amphibalanus amphitrite = assay: Antifouling activity against Amphibalanus amphitrite at 0.88 ug/ml; assay type: functional, organism-based

| Compound | Activity [1] [mm] | CMC [3] [mM] | IC50 (MCF7) [µg/mL] | Activity [2] | further results |
| --- | --- | --- | --- | --- | --- |
| CCCCCCCCC(Cl)CCCC/C=C/CCC(=O)N(C)[C@H](CO)COC (stereo not given in full) | – | – | > 10 | – | – |
| CCCCCCCCCCCCOS(=O)(=O)[O-].[Na+] | 84 | – | – | – | – |
| COC[C@@H](COC(C)=O)N(C)C(=O)CC/C=C/CCCCC(Cl)CCCCCCCC(Cl)Cl (stereo not given in full) | – | – | > 10 | – | – |
| CCCCCCCCCCCCCCC/C=C(\C)C(=O)N[C@@H](CO)COC | – | 0.78 | – | Active | Activity (Amphibalanus amphitrite): Active |

Continued, in another order:

| Activity [1] [mm] | CMC [3] [mM] | Compound | IC50 (MCF7) [µg/mL] | Activity [2] | further results |
| --- | --- | --- | --- | --- | --- |
| – | 0.34 | COC[C@@H](CO)N(C)C(=O)CC/C=C/CCCC[C@H](Cl)CCCCCCCCCl | – | Active | – |
| 90 | – | COC[C@@H](COC(C)=O)N(C)C(=O)CC/C=C/CCCC[C@H](Cl)CCCCCCCCCl | > 10 | – | – |
